Source: ChEMBL document CHEMBL1152541, “Staurosporine tethered peptide ligands that target cAMP-dependent protein kinase (PKA): optimization and selectivity profiling” (Bioorg Med Chem, 2009)
Values belong to the molecule of their own block, whether it stands above or below them. *1 amine or outer side, *2 acyl side, *3 side chain or, on linkers, in order; H or OH if unused. Where a SMILES comes first, the peptide text is derived from it. Bridges are numbered along the chain shown (N, C = ends). [ ]: non-standard residue; d: D form. The star is where a group is joined. Staurosporine = CO[C@@H]1[C@H](N(C)*)C[C@H]2O[C@]1(C)n1c3ccccc3c3c4c(c5c6ccccc6n2c5c31)C(=O)NC4; Suc = O=C(CCC(=O)[*:2])[*:1]; Dap = NC[C@H](N)C(=O)O; βAla = NCCC(=O)O

Experiments:
[1] = target: Phosphatidylinositol 4,5-bisphosphate 3-kinase catalytic subunit alpha isoform (Homo sapiens) (UniProt P42336); experiment: Binding affinity to human PIK3Calpha at 500 nM by cell-based competition binding assay relative to control in presence of DTT
[2] = target: Tyrosine-protein kinase JAK2 (Homo sapiens) (UniProt O60674); experiment: Binding affinity to human JAK2 kinase domain 2 at 200 nM by cell-based competition binding assay relative to control in presence of DTT
In short: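 Competition binding screen (Ambit) across a panel of 90 kinases, scoring test ligand displacement of each kinase's binding relative to control. The screen ran under reducing conditions with 7.5 mM DTT.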

[3] = target: Serine/threonine-protein kinase PAK 1 (Homo sapiens) (UniProt Q13153); experiment: Binding affinity to human PAK1 at 200 nM by cell-based competition binding assay relative to control in presence of DTT
[4] = target: Dual specificity mitogen-activated protein kinase kinase 2 (Homo sapiens) (UniProt P36507); experiment: Binding affinity to human MEK2 at 200 nM by cell-based competition binding assay relative to control in presence of DTT
[5] = target: Platelet-derived growth factor receptor alpha (Homo sapiens) (UniProt P16234); experiment: Binding affinity to human PDGFRalpha at 200 nM by cell-based competition binding assay relative to control in presence of DTT
[6] = target: Receptor-type tyrosine-protein kinase FLT3 (Homo sapiens) (UniProt P36888); experiment: Binding affinity to human FLT3 at 200 nM by cell-based competition binding assay relative to control in presence of DTT
In short: (§1)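 Commercial (Ambit) competitive kinase-binding panel of 90 kinases measured the binding profile. Run under reducing conditions of 7.5 mM DTT. Binding is expressed relative to control.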

[7] = target: Ephrin type-A receptor 2 (Homo sapiens) (UniProt P29317); experiment: Binding affinity to human EPHA2 at 200 nM by cell-based competition binding assay relative to control in presence of DTT; in short: as §1
[8] = target: Tyrosine-protein kinase receptor UFO (Homo sapiens) (UniProt P30530); experiment: Binding affinity to human AXL at 50 nM by cell-based competition binding assay relative to control in presence of DTT
In short: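 Kinase binding profiling ran on a commercial (Ambit) competitive binding screen against a panel of 90 kinases. The screen used reducing conditions with 7.5 mM DTT. To withstand the DTT, the bivalent ligand was tested as its amide isostere, with the disulfide replaced. A staurosporine derivative carrying a 3 β-alanine linker was run as the reference compound.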

[9] = target: Macrophage colony-stimulating factor 1 receptor (Homo sapiens) (UniProt P07333); experiment: Binding affinity to human CSF1R at 50 nM by cell-based competition binding assay relative to control in presence of DTT; in short: as §1
[10] = target: T1, Protein kinase C epsilon type (Homo sapiens) (UniProt Q02156); experiment: Binding affinity to human PRKCepsilon at 50 nM by cell-based competition binding assay relative to control in presence of DTT
T1 sequence (whole entry): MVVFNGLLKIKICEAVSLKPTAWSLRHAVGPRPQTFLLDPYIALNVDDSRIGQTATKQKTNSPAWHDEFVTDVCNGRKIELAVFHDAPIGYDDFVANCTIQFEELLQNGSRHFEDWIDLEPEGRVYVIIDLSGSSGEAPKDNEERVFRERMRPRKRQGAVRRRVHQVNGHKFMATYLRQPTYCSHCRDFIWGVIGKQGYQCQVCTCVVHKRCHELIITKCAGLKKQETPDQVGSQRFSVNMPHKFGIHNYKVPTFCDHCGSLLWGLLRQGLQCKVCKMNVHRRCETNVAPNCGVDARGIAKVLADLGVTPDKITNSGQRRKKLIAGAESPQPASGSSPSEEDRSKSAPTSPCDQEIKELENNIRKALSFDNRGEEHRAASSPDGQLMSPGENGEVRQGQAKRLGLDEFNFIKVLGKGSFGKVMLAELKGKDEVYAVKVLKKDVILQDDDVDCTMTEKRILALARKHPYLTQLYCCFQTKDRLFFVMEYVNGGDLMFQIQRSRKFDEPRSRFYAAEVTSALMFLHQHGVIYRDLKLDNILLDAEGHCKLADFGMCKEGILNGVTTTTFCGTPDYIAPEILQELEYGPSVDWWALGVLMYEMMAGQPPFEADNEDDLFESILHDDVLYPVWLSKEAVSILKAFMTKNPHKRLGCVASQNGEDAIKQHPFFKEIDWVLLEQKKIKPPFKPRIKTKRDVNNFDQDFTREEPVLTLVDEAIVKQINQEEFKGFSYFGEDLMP

[11] = target: T2, Serine/threonine-protein kinase PLK4 (Homo sapiens) (UniProt O00444); experiment: Binding affinity to human PLK4 at 50 nM by cell-based competition binding assay relative to control in presence of DTT
T2 sequence (whole entry): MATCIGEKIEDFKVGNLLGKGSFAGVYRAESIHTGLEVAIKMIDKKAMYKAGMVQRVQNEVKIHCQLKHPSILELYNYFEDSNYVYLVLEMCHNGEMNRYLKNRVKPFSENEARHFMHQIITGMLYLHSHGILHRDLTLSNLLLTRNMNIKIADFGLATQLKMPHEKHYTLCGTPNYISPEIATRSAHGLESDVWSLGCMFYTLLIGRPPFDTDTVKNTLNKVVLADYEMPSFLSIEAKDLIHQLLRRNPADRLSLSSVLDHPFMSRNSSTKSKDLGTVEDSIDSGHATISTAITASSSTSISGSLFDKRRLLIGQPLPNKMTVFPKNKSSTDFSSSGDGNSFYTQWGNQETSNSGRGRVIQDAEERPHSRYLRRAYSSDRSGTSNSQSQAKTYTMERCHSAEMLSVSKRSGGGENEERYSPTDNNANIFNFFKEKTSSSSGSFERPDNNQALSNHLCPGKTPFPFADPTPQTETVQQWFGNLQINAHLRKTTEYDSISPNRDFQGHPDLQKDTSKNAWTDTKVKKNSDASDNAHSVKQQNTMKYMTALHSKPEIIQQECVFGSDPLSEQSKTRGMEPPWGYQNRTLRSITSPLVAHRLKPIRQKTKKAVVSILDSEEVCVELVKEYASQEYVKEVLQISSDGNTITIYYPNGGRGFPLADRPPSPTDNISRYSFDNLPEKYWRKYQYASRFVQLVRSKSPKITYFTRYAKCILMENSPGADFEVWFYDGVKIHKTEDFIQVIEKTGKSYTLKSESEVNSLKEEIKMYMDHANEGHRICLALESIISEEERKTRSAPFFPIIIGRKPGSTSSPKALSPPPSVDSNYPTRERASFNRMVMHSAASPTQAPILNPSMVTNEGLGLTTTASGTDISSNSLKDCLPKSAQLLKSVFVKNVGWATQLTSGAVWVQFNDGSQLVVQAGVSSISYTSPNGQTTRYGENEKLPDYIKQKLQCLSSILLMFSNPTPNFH

[12] = target: Serine/threonine-protein kinase PAK 4 (Homo sapiens) (UniProt O96013); experiment: Binding affinity to human PAK4 at 50 nM by cell-based competition binding assay relative to control in presence of DTT
Sequence of Serine/threonine-protein kinase PAK 4 (Homo sapiens) (O96013 whole entry, looked up): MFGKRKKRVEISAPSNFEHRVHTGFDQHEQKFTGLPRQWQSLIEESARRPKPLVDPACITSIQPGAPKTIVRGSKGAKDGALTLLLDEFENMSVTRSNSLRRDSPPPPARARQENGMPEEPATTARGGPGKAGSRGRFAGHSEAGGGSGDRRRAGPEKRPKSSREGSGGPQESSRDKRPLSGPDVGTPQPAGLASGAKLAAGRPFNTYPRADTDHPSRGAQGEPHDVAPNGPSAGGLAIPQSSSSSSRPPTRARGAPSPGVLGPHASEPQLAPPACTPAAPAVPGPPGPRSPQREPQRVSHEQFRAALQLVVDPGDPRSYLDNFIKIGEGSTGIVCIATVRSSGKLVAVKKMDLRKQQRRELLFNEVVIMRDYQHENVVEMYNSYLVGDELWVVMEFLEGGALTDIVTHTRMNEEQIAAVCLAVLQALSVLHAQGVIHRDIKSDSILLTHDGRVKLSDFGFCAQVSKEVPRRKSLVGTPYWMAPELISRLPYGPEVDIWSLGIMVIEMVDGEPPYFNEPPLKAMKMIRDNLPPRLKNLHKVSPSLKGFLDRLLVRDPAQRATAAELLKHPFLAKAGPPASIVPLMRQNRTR

Sequence of Platelet-derived growth factor receptor alpha (Homo sapiens) (P16234 whole entry): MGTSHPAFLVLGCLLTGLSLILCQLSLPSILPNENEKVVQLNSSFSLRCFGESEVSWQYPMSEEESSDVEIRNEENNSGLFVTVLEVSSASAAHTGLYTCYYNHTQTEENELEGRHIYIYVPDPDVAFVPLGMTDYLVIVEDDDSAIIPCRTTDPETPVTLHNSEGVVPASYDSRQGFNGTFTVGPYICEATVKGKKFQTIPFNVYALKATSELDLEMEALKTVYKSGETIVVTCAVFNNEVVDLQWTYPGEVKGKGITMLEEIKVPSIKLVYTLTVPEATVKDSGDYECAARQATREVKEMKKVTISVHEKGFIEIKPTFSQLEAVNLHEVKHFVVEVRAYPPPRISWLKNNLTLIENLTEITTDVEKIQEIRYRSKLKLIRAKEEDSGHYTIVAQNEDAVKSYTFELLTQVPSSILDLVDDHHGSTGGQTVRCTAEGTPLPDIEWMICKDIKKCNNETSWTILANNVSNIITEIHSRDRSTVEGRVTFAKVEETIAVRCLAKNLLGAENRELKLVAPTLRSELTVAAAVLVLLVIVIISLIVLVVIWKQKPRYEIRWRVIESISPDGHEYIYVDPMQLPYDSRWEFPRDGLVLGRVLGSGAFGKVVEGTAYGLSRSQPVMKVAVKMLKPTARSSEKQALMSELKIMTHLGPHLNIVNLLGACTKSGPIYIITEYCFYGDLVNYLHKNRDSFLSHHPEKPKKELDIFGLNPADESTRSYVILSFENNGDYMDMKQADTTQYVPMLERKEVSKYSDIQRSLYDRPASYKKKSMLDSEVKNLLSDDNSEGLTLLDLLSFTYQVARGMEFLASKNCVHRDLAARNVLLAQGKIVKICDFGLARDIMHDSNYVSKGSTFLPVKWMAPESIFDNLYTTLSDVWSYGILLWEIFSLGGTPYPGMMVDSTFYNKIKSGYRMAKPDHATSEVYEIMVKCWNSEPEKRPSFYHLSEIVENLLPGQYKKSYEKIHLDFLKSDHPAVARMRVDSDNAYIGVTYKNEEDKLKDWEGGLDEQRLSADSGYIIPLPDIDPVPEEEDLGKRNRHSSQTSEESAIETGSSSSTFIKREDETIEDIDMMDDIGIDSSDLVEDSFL
Sequence of Ephrin type-A receptor 2 (Homo sapiens) (P29317 whole entry): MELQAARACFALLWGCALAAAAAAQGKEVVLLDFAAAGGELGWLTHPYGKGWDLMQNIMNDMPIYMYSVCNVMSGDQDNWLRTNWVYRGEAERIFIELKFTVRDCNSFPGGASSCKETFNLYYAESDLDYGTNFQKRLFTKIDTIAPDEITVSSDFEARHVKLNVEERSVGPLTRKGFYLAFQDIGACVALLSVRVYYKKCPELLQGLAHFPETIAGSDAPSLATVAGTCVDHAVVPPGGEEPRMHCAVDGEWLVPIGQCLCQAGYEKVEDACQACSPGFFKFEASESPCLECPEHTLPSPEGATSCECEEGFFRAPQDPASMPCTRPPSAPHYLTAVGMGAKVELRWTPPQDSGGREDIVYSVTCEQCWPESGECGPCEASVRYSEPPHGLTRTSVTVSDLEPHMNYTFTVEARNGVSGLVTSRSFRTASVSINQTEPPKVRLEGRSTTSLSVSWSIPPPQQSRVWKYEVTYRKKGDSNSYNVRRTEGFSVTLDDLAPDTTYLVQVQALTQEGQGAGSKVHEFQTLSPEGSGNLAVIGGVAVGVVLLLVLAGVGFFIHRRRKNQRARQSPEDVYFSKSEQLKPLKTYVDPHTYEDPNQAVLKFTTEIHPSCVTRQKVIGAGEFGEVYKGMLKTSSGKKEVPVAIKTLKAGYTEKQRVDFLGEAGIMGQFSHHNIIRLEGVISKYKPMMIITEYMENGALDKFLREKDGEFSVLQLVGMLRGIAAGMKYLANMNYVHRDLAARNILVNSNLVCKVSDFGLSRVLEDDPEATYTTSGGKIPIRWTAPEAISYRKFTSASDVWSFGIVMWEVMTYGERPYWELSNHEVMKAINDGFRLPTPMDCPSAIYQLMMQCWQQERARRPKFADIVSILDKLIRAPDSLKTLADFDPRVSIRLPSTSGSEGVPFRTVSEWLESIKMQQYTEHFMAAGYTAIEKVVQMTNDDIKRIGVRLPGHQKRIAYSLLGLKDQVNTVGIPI
Sequence of Tyrosine-protein kinase receptor UFO (Homo sapiens) (P30530 whole entry): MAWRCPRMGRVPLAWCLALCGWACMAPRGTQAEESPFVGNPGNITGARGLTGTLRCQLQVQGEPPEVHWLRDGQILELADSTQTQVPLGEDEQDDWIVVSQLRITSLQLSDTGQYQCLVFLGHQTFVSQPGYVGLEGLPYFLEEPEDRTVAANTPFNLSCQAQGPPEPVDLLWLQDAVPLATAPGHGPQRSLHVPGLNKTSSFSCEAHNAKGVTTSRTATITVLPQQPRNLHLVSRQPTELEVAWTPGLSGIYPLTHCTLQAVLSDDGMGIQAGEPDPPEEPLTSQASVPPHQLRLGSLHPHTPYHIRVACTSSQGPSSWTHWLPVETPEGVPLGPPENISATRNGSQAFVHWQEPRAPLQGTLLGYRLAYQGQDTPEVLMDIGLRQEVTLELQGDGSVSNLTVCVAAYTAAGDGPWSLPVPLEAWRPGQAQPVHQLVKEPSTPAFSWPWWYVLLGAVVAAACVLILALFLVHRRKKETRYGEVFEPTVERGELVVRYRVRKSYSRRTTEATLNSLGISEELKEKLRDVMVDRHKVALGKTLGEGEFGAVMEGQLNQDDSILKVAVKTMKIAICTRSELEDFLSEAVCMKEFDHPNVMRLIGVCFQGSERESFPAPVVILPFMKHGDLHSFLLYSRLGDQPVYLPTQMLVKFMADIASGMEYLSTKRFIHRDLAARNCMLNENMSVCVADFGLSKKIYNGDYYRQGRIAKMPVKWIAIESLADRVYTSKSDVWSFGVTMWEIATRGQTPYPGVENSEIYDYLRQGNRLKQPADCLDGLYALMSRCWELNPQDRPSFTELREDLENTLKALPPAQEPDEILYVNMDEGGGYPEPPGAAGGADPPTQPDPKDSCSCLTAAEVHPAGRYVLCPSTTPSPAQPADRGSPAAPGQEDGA
Sequence of Dual specificity mitogen-activated protein kinase kinase 2 (Homo sapiens) (P36507 whole entry): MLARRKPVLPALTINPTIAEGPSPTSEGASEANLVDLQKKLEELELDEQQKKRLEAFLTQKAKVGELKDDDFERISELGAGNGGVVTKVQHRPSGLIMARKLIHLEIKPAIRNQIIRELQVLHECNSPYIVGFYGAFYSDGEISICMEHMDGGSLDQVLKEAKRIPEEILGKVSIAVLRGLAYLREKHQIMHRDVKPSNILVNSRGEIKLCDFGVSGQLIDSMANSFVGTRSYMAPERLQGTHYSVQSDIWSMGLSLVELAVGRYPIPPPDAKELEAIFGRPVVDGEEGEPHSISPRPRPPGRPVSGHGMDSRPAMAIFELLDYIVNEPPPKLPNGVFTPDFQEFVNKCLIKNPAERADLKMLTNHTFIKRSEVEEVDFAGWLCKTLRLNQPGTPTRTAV
Sequence of Tyrosine-protein kinase JAK2 (Homo sapiens) (O60674 whole entry, the tested form may be a part): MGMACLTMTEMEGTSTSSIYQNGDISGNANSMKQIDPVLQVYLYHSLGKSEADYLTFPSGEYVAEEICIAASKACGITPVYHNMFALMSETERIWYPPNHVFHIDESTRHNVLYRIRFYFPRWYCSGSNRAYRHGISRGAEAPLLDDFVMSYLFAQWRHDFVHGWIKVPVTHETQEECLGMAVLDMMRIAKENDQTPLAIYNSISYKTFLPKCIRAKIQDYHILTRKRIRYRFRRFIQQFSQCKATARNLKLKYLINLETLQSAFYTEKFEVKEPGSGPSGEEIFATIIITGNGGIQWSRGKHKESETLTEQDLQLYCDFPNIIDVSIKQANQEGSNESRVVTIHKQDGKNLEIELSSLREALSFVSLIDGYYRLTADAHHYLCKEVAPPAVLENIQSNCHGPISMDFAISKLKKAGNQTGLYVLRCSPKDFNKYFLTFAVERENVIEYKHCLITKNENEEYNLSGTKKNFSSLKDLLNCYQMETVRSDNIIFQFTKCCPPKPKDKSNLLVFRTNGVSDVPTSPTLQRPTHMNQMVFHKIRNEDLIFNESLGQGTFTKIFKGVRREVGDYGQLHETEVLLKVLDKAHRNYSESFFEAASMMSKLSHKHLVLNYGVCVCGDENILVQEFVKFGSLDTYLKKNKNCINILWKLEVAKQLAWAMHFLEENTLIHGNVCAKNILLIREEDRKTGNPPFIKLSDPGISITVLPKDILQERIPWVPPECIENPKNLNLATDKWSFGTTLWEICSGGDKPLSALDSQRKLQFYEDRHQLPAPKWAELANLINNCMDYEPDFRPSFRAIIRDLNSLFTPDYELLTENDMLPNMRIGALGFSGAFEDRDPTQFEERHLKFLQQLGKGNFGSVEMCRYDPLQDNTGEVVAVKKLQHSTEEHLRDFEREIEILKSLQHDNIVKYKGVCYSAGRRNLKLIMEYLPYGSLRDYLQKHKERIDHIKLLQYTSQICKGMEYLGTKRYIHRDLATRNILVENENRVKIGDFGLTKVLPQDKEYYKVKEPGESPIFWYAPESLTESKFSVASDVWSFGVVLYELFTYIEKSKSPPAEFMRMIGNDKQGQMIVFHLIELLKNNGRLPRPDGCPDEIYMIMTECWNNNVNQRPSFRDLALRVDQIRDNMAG

Activity [1]: 100%
SMILES: CO[C@@H]1[C@H](N(C)C(=O)CCC(=O)NCCC(=O)NCCC(=O)NCCC(N)=O)C[C@H]2O[C@]1(C)n1c3ccccc3c3c4c(c5c6ccccc6n2c5c31)C(=O)NC4

Activity [2]: 4%
Activity [3]: 14%
Activity [4]: 100%
Activity [5]: 41%
Activity [6]: 1%
Activity [7]: 100%
SMILES: CO[C@@H]1[C@H](N(C)C(=O)CCC(=O)NCCC(=O)NCCC(=O)NCCC(=O)NCCC(=O)NCCC(=O)NCCC(=O)NCCC(=O)N[C@H]2CSSC[C@@H](C(=O)NCC(N)=O)NC(=O)CNC(=O)[C@H](Cc3ccccc3)NC(=O)[C@H](C(C)C)NC(=O)[C@H](CCCNC(=N)N)NC(=O)[C@H](Cc3ccccc3)NC(=O)[C@H](C(C)C)NC2=O)C[C@H]2O[C@]1(C)n1c3ccccc3c3c4c(c5c6ccccc6n2c5c31)C(=O)NC4 ({Staurosporine-Suc-βAla-βAla-βAla-βAla-βAla-βAla-βAla}-CVFRVFGCG-NH2; disulfide 1-8)

Activity [8]: 81%
Activity [9]: 83%
Activity [10]: 0%
Activity [11]: 5.7%
Activity [12]: 90%
SMILES: CO[C@@H]1[C@H](N(C)C(=O)CCC(=O)NCCC(=O)NCCC(=O)NCCC(=O)NCCC(=O)NCCC(=O)NCCC(=O)NCCC(=O)N[C@H]2CNC(=O)C[C@@H](C(N)=O)NC(=O)CNC(=O)[C@H](Cc3ccccc3)NC(=O)[C@H](C(C)C)NC(=O)[C@H](CCCNC(=N)N)NC(=O)[C@H](Cc3ccccc3)NC(=O)[C@H](C(C)C)NC2=O)C[C@H]2O[C@]1(C)n1c3ccccc3c3c4c(c5c6ccccc6n2c5c31)C(=O)NC4 ({Staurosporine-Suc-βAla-βAla-βAla-βAla-βAla-βAla-βAla}-[Dap]VFRVFGD-NH2; lactam 1-8)
